Active and inactive are the calls of the source. The rule behind the calls is not given here.
Experiments:
[1] = Antiproliferative activity against human PC3MM2 cells; type: functional, cell-based
In short: (§1)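 Antiproliferative assay in SkBr3 (Her2-overexpressing breast) and PC3-MM2 (androgen-independent prostate) cancer cells. IC50 in μM given as mean ± standard deviation of at least two separate experiments, each run in triplicate.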

[2] = molecular target: T1, Heat shock protein HSP90 (Homo sapiens) (UniProt P07900+P08238); experiment: Induction of HSP90-mediated HSF1 expression in human PC3MM2 cells at 10 uM after 24 hrs by Western blot analysis; type: cell-based
In short: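 PC3-MM2 cells exposed to 10 μM of each compound for 24 h. HSF1 measured by Western blot relative to β-actin.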

[3] = molecular target: T1, Heat shock protein HSP90 (Homo sapiens); experiment: Effect on Hsp90 in human PC3MM2 cells assessed as stimulation of firefly luciferase rematuration at 0.02 to 20 uM incubated for 1 hr by luciferase reporter gene assay; type: cell-based
In short: (§2)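 Hsp90-dependent refolding of thermally denatured firefly luciferase in PC3-MM2 cells. Compounds tested from 0.02 to 20 μM.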

SK-BR-3 = experiment: Antiproliferative activity against human SK-BR-3 cells; type: functional, cell-based; in short: as §1
Rattus norvegicus = species on record: Rattus norvegicus; experiment: Neuroprotective activity in rat 50B11 cells assessed as maximal respiratory capacity at 5 uM after 24 hrs in presence of oligomycin/FCCP/rotenon/antimycin by extracellular flux analysis
Homo sapiens [4] = species on record: Homo sapiens; experiment: Inhibition of Hsp90alpha/Aha1 interaction in human PC3MM2 cells assessed as remaining Hsp90alpha/Aha complex levels at 100 uM after 24 hrs by Western blot analysis (reference value: 98 to 100 %); type: cell-based
[5] = molecular target: T1, Heat shock protein HSP90 (Homo sapiens); experiment: Inhibition of Hsp90 in human PC3MM2 cells assessed as suppression of firefly luciferase rematuration at 0.02 to 20 uM incubated for 1 hr by luciferase reporter gene assay; type: cell-based; in short: as §2
Homo sapiens [6] = species on record: Homo sapiens; experiment: Inhibition of Hsp90alpha/Aha1 interaction in human PC3MM2 cells assessed as remaining Hsp90alpha/Aha complex levels at 35 uM after 24 hrs by Western blot analysis (reference value: 98 to 100 %); type: cell-based
[7] = molecular target: T1, Heat shock protein HSP90 (Homo sapiens); experiment: Inhibition of Hsp90 in human PC3MM2 cells assessed as downregulation of Raf1 at 0.5 to 3 times IC50 after 24 hrs by Western blot analysis; type: cell-based
In short: (§3)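 PC3-MM2 cells treated 24 h at a high (3 × IC50) and a low (0.5 × IC50) concentration. Hsp90 client protein levels measured by Western blot with actin as loading control.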

[8] = molecular target: T1, Heat shock protein HSP90 (Homo sapiens); experiment: Induction of Hsp90 in human PC3MM2 cells at 0.5 to 3 times IC50 after 24 hrs by Western blot analysis; type: cell-based; in short: as §3
[9] = molecular target: T1, Heat shock protein HSP90 (Homo sapiens); experiment: Inhibition of Hsp90 in human PC3MM2 cells assessed as downregulation of Her2 at 0.5 to 3 times IC50 after 24 hrs by Western blot analysis; type: cell-based; in short: as §3
[10] = molecular target: T1, Heat shock protein HSP90 (Homo sapiens); experiment: Inhibition of Hsp90 in human PC3MM2 cells assessed as downregulation of Akt at 0.5 to 3 times IC50 after 24 hrs by Western blot analysis; type: cell-based; in short: as §3
Homo sapiens [11] = species on record: Homo sapiens; experiment: Inhibition of Hsp90alpha/Aha1 interaction in human PC3MM2 cells assessed as remaining Hsp90alpha/Aha complex levels at 50 uM after 24 hrs by Western blot analysis (reference value: 98 to 100 %); type: cell-based
[12] = molecular target: T1, Heat shock protein HSP90 (Homo sapiens); experiment: Inhibition of Hsp90 in human PC3MM2 cells assessed as downregulation of Her2 at 100 uM after 24 hrs by Western blot analysis; type: cell-based
[13] = molecular target: T1, Heat shock protein HSP90 (Homo sapiens); experiment: Inhibition of Hsp90 in human PC3MM2 cells assessed as downregulation of Raf1 at 100 uM after 24 hrs by Western blot analysis; type: cell-based
[14] = molecular target: T1, Heat shock protein HSP90 (Homo sapiens); experiment: Inhibition of Hsp90 in human PC3MM2 cells assessed as downregulation of Akt at 100 uM after 24 hrs by Western blot analysis; type: cell-based

fold change (FC) [2] | Activity [3] | IC50 (SK-BR-3) [µM] | inhibition [5] | Raf1 downregulation (active/not active) [7] | Activity [8] | Her2 downregulation (active/inactive call) [9] | Akt downregulation (active/not active) [10] | inhibition [12] | inhibition [13] | inhibition [14] | SMILES | IC50 [1] [µM] | Activity (Rattus norvegicus) | remaining Hsp90alpha/Aha1 complex level (Homo sapiens [4]) [%] | Activity (Homo sapiens [6]) [%] | Activity (Homo sapiens [11]) [%]
2 to 3.7 | Active | > 900 | inactive | – | – | – | – | – | – | – | CO[C@@H]1[C@@H](O)[C@@H](O)[C@H](Oc2ccc3cc(NC(C)=O)c(=O)oc3c2C)OC1(C)C | > 500 | Active | 68 to 70 | – | –
0.6 | – | 58.3 | Active | Active | inactive | Active | Active | – | – | – | CCCCCCC(=O)Nc1cc2ccc(O[C@@H]3OC(C)(C)[C@H](OC)[C@@H](O)[C@H]3O)c(C)c2oc1=O | 34.7 | Active | – | 38 | –
1 | – | 46.8 | Active | Active | inactive | Active | Active | – | – | – | CO[C@@H]1[C@@H](O)[C@@H](O)[C@H](Oc2ccc3cc(NC(=O)C4CCCCC4)c(=O)oc3c2C)OC1(C)C | 54.6 | Active | – | – | 22
3.7 | – | 517 | – | – | – | – | – | inactive | inactive | inactive | CO[C@@H]1[C@@H](O)[C@@H](O)[C@H](Oc2ccc3cc(NC(=O)C4CC4)c(=O)oc3c2C)OC1(C)C | > 500 | Active | 68 | – | –
1.1 | Active | 313 | inactive | – | – | – | – | inactive | inactive | inactive | CCCC(=O)Nc1cc2ccc(O[C@@H]3OC(C)(C)[C@H](OC)[C@@H](O)[C@H]3O)c(C)c2oc1=O | 466 | Active | 100 | – | –
1.5 | Active | 118 | inactive | – | – | – | – | inactive | inactive | inactive | CCCCC(=O)Nc1cc2ccc(O[C@@H]3OC(C)(C)[C@H](OC)[C@@H](O)[C@H]3O)c(C)c2oc1=O | 317 | Active | 72 | – | –
1.2 | Active | 643 | inactive | – | – | – | – | inactive | inactive | inactive | CCC(=O)Nc1cc2ccc(O[C@@H]3OC(C)(C)[C@H](OC)[C@@H](O)[C@H]3O)c(C)c2oc1=O | 504 | Active | 86 | – | –
0.6 | – | 84 | Active | Active | inactive | Active | Active | – | – | – | CCCCCC(=O)Nc1cc2ccc(O[C@@H]3OC(C)(C)[C@H](OC)[C@@H](O)[C@H]3O)c(C)c2oc1=O | 53.7 | Active | – | – | 46
4 | – | 220 | – | – | – | – | – | inactive | inactive | inactive | CO[C@@H]1[C@@H](O)[C@@H](O)[C@H](Oc2ccc3cc(NC(=O)C4CCC4)c(=O)oc3c2C)OC1(C)C | 284 | Active | 54 | – | –
2 | – | 67 | Active | Active | inactive | Active | Active | – | – | – | CO[C@@H]1[C@@H](O)[C@@H](O)[C@H](Oc2ccc3cc(NC(=O)C4CCCC4)c(=O)oc3c2C)OC1(C)C | 144 | Active | 27 | – | –
